Measured values reported in ChEMBL document CHEMBL4342478, “Discovery of Potent N-Ethylurea Pyrazole Derivatives as Dual Inhibitors of Trypanosoma brucei and Trypanosoma cruzi” (ACS Med Chem Lett, 2020).
≈ marks a conversion by molar mass, not a printed value. Calls of active or inactive are those of the source. The rule behind the calls is not given here.

Tests used:
Trypanosoma cruzi [1] = experiment: Antitrypanosomal activity against Trypanosoma cruzi infected in rat H9C2 cells by DRAQ5 DNA dye based imaging analysis; assay type: functional, organism-based
In short: (§1)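 IC50 values are the mean of two independent experiments. The T. b. brucei assay uses free parasites. The T. cruzi assay uses intracellular parasites in H9c2 host cells.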

[2] = Selectivity index, ratio of IC50 for human HEK293 cells incubated for 69 hrs by resazurin dye based fluorescence analysis to IC50 for antitrypanosomal activity against Trypanosoma brucei brucei BS427; assay type: toxicity; details: read-out: Ratio IC50
[3] = tested on: Trypanosoma brucei brucei; experiment: Antitrypanosomal activity against Trypanosoma brucei brucei BS427 after 48 hrs by resazurin dye based fluorescence assay; assay type: functional, organism-based; in short: as §1
[4] = Selectivity index, ratio of cytotoxicity against rat H9C2 cells to IC50 for antitrypanosomal activity against Trypanosoma cruzi infected in rat H9C2 cells; assay type: toxicity, cell-based; details: read-out: Selectivity Index
Trypanosoma cruzi [5] = experiment: Antitrypanosomal activity against Trypanosoma cruzi Tulahuen C4 infected in mouse 3T3 cells by Hoechst/HCS CellMask green dye based assay; assay type: functional, organism-based; details: Tulahuen C4, NIH3T3
[6] = Selectivity index, ratio of cytotoxicity against mouse 3T3 cells to IC50 for antitrypanosomal activity against Trypanosoma cruzi Tulahuen C4 infected in mouse 3T3 cells; assay type: toxicity, cell-based; details: read-out: Selectivity Index
[7] = Selectivity index, ratio of cytotoxicity against human HEK293 cells to IC50 for antitrypanosomal activity against bloodstream form of Trypanosoma brucei brucei Lister 427; assay type: toxicity, cell-based; details: read-out: Selectivity Index
In short: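 Ratio of HEK293 cytotoxicity to the IC50 against free, non-intracellular T. b. brucei parasites. IC50 values are the average of two independent experiments.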

[8] = tested on: Trypanosoma brucei brucei; experiment: Antitrypanosomal activity against bloodstream form of Trypanosoma brucei brucei Lister 427; assay type: functional, organism-based
Plasmodium falciparum = experiment: Antiplasmodial activity against erythrocytic stage of Plasmodium falciparum after 48 hrs by [3H]-hypoxanthine incorporation assay; assay type: functional, organism-based
[9] = tested on: Trypanosoma brucei rhodesiense; experiment: Antitrypanosomal activity against blood stream form of Trypanosoma brucei rhodesiense STIB900 after 72 hrs by Alamar blue based fluorometric assay; assay type: functional, organism-based
Trypanosoma cruzi [10] = experiment: Antitrypanosomal activity against Trypanosoma cruzi Tulahuen C2C4 trypomastigotes infected in rat L6 cells after 96 hrs by photometric analysis; assay type: functional, organism-based
Leishmania donovani = experiment: AntiLeishmanial activity against amastigote form of Leishmania donovani MHOM/ET/67/L82 after 72 hrs by Alamar blue dye based fluorometric analysis; assay type: functional, organism-based
Trypanosoma cruzi [11] = experiment: Trypanosomacidal activity against Trypanosoma cruzi strain Y trypomastigotes assessed as reduction in number of infected cells at faster rate at 20 uM measured for 24 to 96 hrs by Hoechst 33342 staining based fluorescence imaging assay; assay type: functional, organism-based
[12] = Metabolic stability in human liver microsomes; assay type: ADME, Microsome
[13] = Kinetic solubility of compound at pH 2 to 6.5 by nephelometry; assay type: physicochemical; details: buffer, read-out: Kinetic_solubility
Trypanosoma cruzi [14] = experiment: Trypanosomacidal activity against Trypanosoma cruzi strain Y trypomastigotes assessed as reduction in number of infected cells at 0.312 uM measured within first 24 hrs by Hoechst 33342 staining based fluorescence imaging assay; assay type: functional, organism-based
In short: (§2)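 Time-to-kill assay against intracellular T. cruzi, with test article at 0.312 or 0.078 μM. Controls were benznidazole 20 μM, posaconazole 0.04 μM and DMSO. The number of infected host cells was tracked over time after drug addition.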

Trypanosoma cruzi [15] = experiment: Trypanosomacidal activity against Trypanosoma cruzi strain Y trypomastigotes assessed as reduction in number of infected cells at 0.312 uM measured for 24 to 96 hrs by Hoechst 33342 staining based fluorescence imaging assay relative to benznidazole; assay type: functional; in short: as §2
[16] = Trypanosoma brucei, BS427, 48 h, read-out: IC50

Cc1ccc(-c2ccn(CCNC(=O)N3CCCCC3)n2)cc1
IC50 (Trypanosoma cruzi [1]): 10000 nM
selectivity ratio at 69 h [2]: 16
IC50 [3, 16]: 5300 nM
selectivity ratio [4]: 5

O=C(NCCn1ccc(-c2ccc(Cl)cc2)n1)N1CCCCC1
IC50 (Trypanosoma cruzi [1]): 1000 nM
selectivity ratio at 69 h [2]: 35
IC50 [3, 16]: 1200 nM
selectivity ratio [4]: 50

O=C(NCCn1ccc(-c2ccc(F)c(F)c2)n1)N1CCCCC1
IC50 (Trypanosoma cruzi [5]): 119 nM
selectivity ratio [6]: 616
selectivity ratio at 69 h [2]: 2910
IC50 [3, 16]: 27 nM

CCN(CC)C(=O)NCCn1ccc(-c2ccccc2)n1
IC50 (Trypanosoma cruzi [1]): 3200 nM
selectivity ratio at 69 h [2]: 42
IC50 [3, 16]: 2000 nM
selectivity ratio [4]: 16

CC(C)(C)C(=O)NCCc1csc(-c2cccc(F)c2)n1
IC50 (Trypanosoma cruzi [1]): 2300 nM
selectivity ratio [7]: > 96
IC50 [8]: 800 nM
selectivity ratio [4]: 27

N#Cc1cccc(-c2ccn(CCNC(=O)N3CCCCC3)n2)c1
IC50 (Trypanosoma cruzi [1]): 400 nM
selectivity ratio at 69 h [2]: 236
IC50 [3, 16]: 350 nM
selectivity ratio [4]: 126

O=C(NCCn1ccc(-c2ccccc2)n1)N1CCCC1
selectivity ratio at 69 h [2]: 128
IC50 [3, 16]: 650 nM

O=C(NCCn1ccc(-c2ccc(F)c(F)c2)n1)N1CC[C@@H](F)C1
Activity (Plasmodium falciparum): Active
IC50 (Trypanosoma cruzi [1]): 100 nM
Activity [9]: Active
Activity (Trypanosoma cruzi [10]): Active
selectivity ratio at 69 h [2]: 4840
IC50 [3, 16]: 16 nM
Activity (Leishmania donovani): Active
selectivity ratio [4]: 501

O=C(NCCn1ccc(-c2ccccc2)n1)N1CCCCCC1
IC50 (Trypanosoma cruzi [1]): 630 nM
selectivity ratio at 69 h [2]: 215
IC50 [3, 16]: 390 nM
selectivity ratio [4]: 79

Cc1cccc(-c2ccn(CCNC(=O)N3CCCCC3)n2)c1
IC50 (Trypanosoma cruzi [1]): 320 nM
selectivity ratio at 69 h [2]: 232
IC50 [3, 16]: 360 nM
selectivity ratio [4]: 158

O=C(NCCn1ccc(-c2ccccc2)n1)N1CC[C@H](F)C1
IC50 (Trypanosoma cruzi [1]): 250 nM
selectivity ratio at 69 h [2]: 1300
IC50 [3, 16]: 61 nM
selectivity ratio [4]: 200

O=C(NCCn1ccc(-c2ccccc2)n1)C1CCCC1
IC50 (Trypanosoma cruzi [1]): 3200 nM
selectivity ratio at 69 h [2]: 39
IC50 [3, 16]: 1100 nM
selectivity ratio [4]: 16

CC(Cn1ccc(-c2ccccc2)n1)NC(=O)N1CCCCC1 (stereo unspecified)
IC50 (Trypanosoma cruzi [1]): 1000 nM
selectivity ratio at 69 h [2]: 131
IC50 [3, 16]: 640 nM
selectivity ratio [4]: 50

O=C(Cn1ccnc1[N+](=O)[O-])NCc1ccccc1
Activity (Trypanosoma cruzi [11]): Active

O=C(NCCn1ccc(-c2ccc(F)cc2)n1)N1CC[C@@H](F)C1
IC50 (Trypanosoma cruzi [1]): 250 nM
selectivity ratio at 69 h [2]: 922
IC50 [3, 16]: 86 nM
selectivity ratio [4]: 200

O=C(NCCn1ccc(-c2ccccc2F)n1)N1CCCCC1
Activity (Plasmodium falciparum): Active
Activity [9]: Active
Activity (Trypanosoma cruzi [10]): Active
selectivity ratio at 69 h [2]: 185
IC50 [3, 16]: 60 nM
Activity (Leishmania donovani): Active

CC(C)NC(=O)NCCn1ccc(-c2ccccc2)n1
selectivity ratio at 69 h [2]: 11
IC50 [3, 16]: 7500 nM

COc1cccc(-c2ccn(CCNC(=O)N3CCCCC3)n2)c1
IC50 (Trypanosoma cruzi [1]): 4000 nM
selectivity ratio at 69 h [2]: 67
IC50 [3, 16]: 1200 nM
selectivity ratio [4]: 13

O=C(NCCn1ccc(-c2ccc(F)cc2)n1)N1CC[C@H](F)C1
Activity (Plasmodium falciparum): Active
IC50 (Trypanosoma cruzi [1]): 130 nM
Activity [9]: Active
Activity (Trypanosoma cruzi [10]): Active
selectivity ratio at 69 h [2]: 2450
IC50 [3, 16]: 32 nM
Activity (Leishmania donovani): Active
selectivity ratio [4]: 398

O=C(CCn1ccc(-c2ccccc2)n1)Nc1ccccc1
IC50 [3]: Not Active

O=C(NCCn1ccc(-c2ccc(F)cc2)n1)N1CCCC1
IC50 (Trypanosoma cruzi [1]): 320 nM
selectivity ratio at 69 h [2]: 1060
IC50 [3, 16]: 75 nM
selectivity ratio [4]: 158

O=C(NCCn1ccc(-c2ccc(F)cc2F)n1)N1CCCCC1
selectivity ratio at 69 h [2]: 1880
IC50 [3, 16]: 45 nM

O=S(=O)(NCCn1ccc(-c2ccccc2)n1)c1ccccc1
IC50 (Trypanosoma cruzi [1]): 50000 nM
IC50 [3]: Not Active
selectivity ratio [4]: 1

N#Cc1ccc(-c2ccn(CCNC(=O)N3CCCCC3)n2)cc1
IC50 (Trypanosoma cruzi [1]): 40000 nM
selectivity ratio [4]: 1

c1ccc(CNCCn2ccc(-c3ccccc3)n2)cc1
IC50 [3]: Not Active

O=C(NCCn1ccc(-c2ccccc2)n1)N1CC[C@@H](F)C1
IC50 (Trypanosoma cruzi [1]): 790 nM
selectivity ratio at 69 h [2]: 732
IC50 [3, 16]: 108 nM
selectivity ratio [4]: 63

O=C(NCCn1ccc(-c2ccccc2)n1)c1ccccc1
IC50 (Trypanosoma cruzi [1]): 50000 nM
selectivity ratio at 69 h [2]: 102
IC50 [3, 16]: 610 nM
selectivity ratio [4]: 1

N#Cc1ccccc1-c1ccn(CCNC(=O)N2CCCCC2)n1
IC50 (Trypanosoma cruzi [1]): 13000 nM
selectivity ratio at 69 h [2]: 18
IC50 [3, 16]: 4700 nM
selectivity ratio [4]: 4

COc1ccccc1-c1ccn(CCNC(=O)N2CCCCC2)n1
selectivity ratio at 69 h [2]: 32
IC50 [3, 16]: 2600 nM

O=C(NCCn1ccc(-c2ccc(F)c(F)c2)n1)N1CCCC1
Activity (Plasmodium falciparum): Active
IC50 (Trypanosoma cruzi [1]): 100 nM
Stability [12]: Stable
Activity [9]: Active
Activity (Trypanosoma cruzi [10]): Active
solubility kinetic [13]: 12.5 to 25 µg/mL (≈ 39 to 78 µM)
selectivity ratio at 69 h [2]: 3630
IC50 [3, 16]: 22 nM
Activity (Leishmania donovani): Active
selectivity ratio [4]: 501

Cc1ccccc1-c1ccn(CCNC(=O)N2CCCCC2)n1
IC50 (Trypanosoma cruzi [1]): 320 nM
selectivity ratio at 69 h [2]: 240
IC50 [3, 16]: 350 nM
selectivity ratio [4]: 158

O=C(NCCn1ccc(-c2cccc(Cl)c2)n1)N1CCCCC1
IC50 (Trypanosoma cruzi [1]): 130 nM
selectivity ratio at 69 h [2]: 327
IC50 [3, 16]: 130 nM
selectivity ratio [4]: 398

O=C(NCCn1ccc(-c2ccccc2)n1)N1CCOCC1
IC50 (Trypanosoma cruzi [1]): 25000 nM
selectivity ratio at 69 h [2]: 13
IC50 [3, 16]: 6600 nM
selectivity ratio [4]: 2

COc1ccc(-c2ccn(CCNC(=O)N3CCCCC3)n2)cc1
IC50 (Trypanosoma cruzi [1]): 25000 nM
selectivity ratio at 69 h [2]: 12
IC50 [3, 16]: 7100 nM
selectivity ratio [4]: 2

CC(CNC(=O)N1CCCCC1)n1ccc(-c2ccccc2)n1 (stereo unspecified)
IC50 (Trypanosoma cruzi [1]): 200 nM
selectivity ratio at 69 h [2]: 358
IC50 [3, 16]: 230 nM
selectivity ratio [4]: 251

O=C(NCCn1ccc(-c2ccccc2)n1)N1CCCCC1
Activity (Plasmodium falciparum): Active
IC50 (Trypanosoma cruzi [1]): 250 nM
Activity [9]: Active
Activity (Trypanosoma cruzi [14]): Active
Activity (Trypanosoma cruzi [10]): Active
solubility kinetic [13]: > 20 µg/mL
fold change (FC) (Trypanosoma cruzi [15]): 36
selectivity ratio at 69 h [2]: 1350
IC50 [3, 16]: 60 nM
Activity (Leishmania donovani): Active
selectivity ratio [4]: 32

CC(C)OC(=O)NCCn1ccc(-c2ccccc2)n1
selectivity ratio at 69 h [2]: 82
IC50 [3, 16]: 1000 nM

O=C(NCCn1ccc(-c2ccc(F)cc2)n1)N1CCCCC1
Activity (Plasmodium falciparum): Active
Stability [12]: Stable
Activity [9]: Active
Activity (Trypanosoma cruzi [10]): Active
selectivity ratio at 69 h [2]: 161
IC50 [3, 16]: 60 nM
Activity (Leishmania donovani): Active

O=C(NCCn1ccc(-c2ccccc2Cl)n1)N1CCCCC1
IC50 (Trypanosoma cruzi [1]): 130 nM
selectivity ratio at 69 h [2]: 361
IC50 [3, 16]: 120 nM
selectivity ratio [4]: 398

O=C(NCCn1ccc(-c2cccc(F)c2)n1)N1CCCCC1
Activity (Plasmodium falciparum): Active
Activity [9]: Active
Activity (Trypanosoma cruzi [10]): Active
selectivity ratio at 69 h [2]: 197
IC50 [3, 16]: 50 nM
Activity (Leishmania donovani): Active
